According to ChEMBL document CHEMBL3525963, “Tissue distribution and elimination of [14C]apixaban in rats” (Drug Metab Dispos, 2011):

How the values were obtained:
Format in all cases: ADME, organism-based
Design in all cases: dose 5 mg/kg, dosed compound name [14C]-apixaban, route oral
Conditions in all cases: in vivo
Pancreas [1] = experiment: Biodistribution in female Sprague-Dawley rat pancreas at 5 mg/kg, po administered as single dose measured after 8 hrs
Procedure, shortened: (§1)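 [¹⁴C]Apixaban given by oral gavage at 5 mg/kg (100 μCi/kg) in 0.5% Tween 80 in Labrafil (1.0 mg/mL dosing solution) to rats fasted overnight through 4 h post-dose. One rat per time point; carcass frozen in hexane/dry ice. Quantitative whole-body autoradiography used 40 µm sagittal sections and a phosphor imaging plate calibrated with [¹⁴C]glucose standards (0.001–6.5 μCi/g). Read-out in µg eq apixaban/g; LLOQ 0.037 μg eq/g.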

Liver [2] = experiment: Biodistribution in female Sprague-Dawley rat liver at 5 mg/kg, po administered as single dose measured after 72 hrs
Procedure, shortened: (§2)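 Quantitative whole-body autoradiography was run after a single 5 mg/kg (100 μCi/kg) oral gavage to fasted female or pregnant SD rats, one rat per time point. Carcasses were frozen in hexane/dry ice, and 40 µm sagittal sections were dried at −20°C for at least 48 h. Sections were exposed to a phosphor plate alongside [14C]glucose standards (0.001–6.5 µCi/g). Results are µg eq/g, with LLOQ 0.037 µg eq/g.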

Harderian gland [3] = experiment: Biodistribution in male Sprague-Dawley rat harderian gland at 5 mg/kg, po administered as single dose measured after 0.5 hrs; procedure, shortened: as §1
Rattus norvegicus [4] = experiment: Biodistribution in female Sprague-Dawley rat salivary gland at 5 mg/kg, po administered as single dose measured after 1 hr
Procedure, shortened: (§3)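 [14C]apixaban (20 μCi/mL in dosing solution) in 0.5% Tween 80 in Labrafil given by oral gavage to fasted female rats, 206-213 g, at 100 μCi/kg. One rat per time point was euthanized and snap-frozen. Sagittal 40 µm whole-body sections were read by QWBA phosphor imaging against [14C]glucose standards. Results are in µg eq apixaban/g, with LLOQ 0.037 μg eq/g.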

Blood = experiment: Cmax in pregnant Sprague-Dawley rat blood at 5 mg/kg, po administered as single dose
Procedure, shortened: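 Fasted male, female or pregnant SD rats received a single oral gavage of 5 mg/kg (100 μCi/kg) in 0.5% Tween 80/Labrafil. One rat was killed per time point, up to 168 h (48 h for pregnant). Blood was collected into K3EDTA. Blood radioactivity came from autoradiogram or LSC data, and Cmax was taken from the concentration-time profile.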

Pancreas [5] = experiment: Biodistribution in pregnant Sprague-Dawley rat pancreas at 5 mg/kg, po administered as single dose measured after 8 hrs
Procedure, shortened: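 Pregnant SD rats (270-319 g) were fasted overnight and given one oral gavage of 5 mg/kg (100 μCi/kg) in 0.5% Tween 80 in Labrafil. One rat was euthanized per time point (0.5, 1, 4, 8, 24, 48 h) and the carcass frozen. 40 µm sagittal sections were phosphor-imaged against [14C]glucose standards and results reported as µg eq/g; LLOQ 0.037 µg eq/g.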

Rattus norvegicus [6] = experiment: Biodistribution in female Sprague-Dawley rat bone marrow at 5 mg/kg, po administered as single dose measured after 72 hrs; procedure, shortened: as §2
Harderian gland [7] = experiment: Biodistribution in male Sprague-Dawley rat harderian gland at 5 mg/kg, po administered as single dose measured after 1 hr; procedure, shortened: as §1
Spleen [8] = experiment: Biodistribution in male Sprague-Dawley rat spleen at 5 mg/kg, po administered as single dose measured after 0.5 hrs
Procedure, shortened: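 [14C]apixaban (1.0 mg/mL, 20 μCi/mL) in 0.5% Tween 80 in Labrafil, given by oral gavage at 100 μCi/kg to male rats (225-252 g) fasted overnight through 4 h post-dose. One rat per time point. Carcasses frozen in hexane/dry ice and cut into 40 µm sagittal sections. QWBA read on phosphor plates against [14C]glucose standards, reported as µg eq/g. LLOQ 0.037 µg eq/g.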

Rattus norvegicus [9] = experiment: Biodistribution in female Sprague-Dawley rat salivary gland at 5 mg/kg, po administered as single dose measured after 0.5 hrs; procedure, shortened: as §3
Liver [10] = experiment: Biodistribution in male Sprague-Dawley rat liver at 5 mg/kg, po administered as single dose measured after 72 hrs
Procedure, shortened: (§4)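 Fasted male SD rats (225-252 g) each received one oral gavage dose of [14C]apixaban, 5 mg/kg (100 μCi/kg), in 0.5% Tween 80/Labrafil vehicle. One rat was killed per time point, from 0.5 to 168 h. Frozen carcasses were cut into 40 µm sagittal whole-body sections and read by QWBA phosphor imaging against [14C]glucose calibrants. Results are in µg apixaban eq/g; BLQ <0.037 µg eq/g.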

[11] = Drug level in lactating Sprague-Dawley rat milk at 5 mg/kg, po administered as single dose after 6 hrs
Spleen [12] = experiment: Biodistribution in male Sprague-Dawley rat spleen at 5 mg/kg, po administered as single dose measured after 8 hrs; procedure, shortened: as §4
Rattus norvegicus [13] = experiment: Biodistribution in fetal blood of pregnant Sprague-Dawley rat at 5 mg/kg, po administered as single dose measured after 1 hr
Procedure, shortened: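 Pregnant rats, 270-319 g and fasted overnight, received [14C]apixaban by oral gavage at 100 μCi/kg in 0.5% Tween 80/Labrafil. One dam per time point was euthanized and frozen in hexane/dry ice. Fetal tissue radioactivity was measured by QWBA on 40 µm sagittal sections calibrated with [14C]glucose standards. Values are in µg eq/g, with LLOQ 0.037 μg eq/g.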

Rattus norvegicus [14] = experiment: Biodistribution in female Sprague-Dawley rat kidney cortex at 5 mg/kg, po administered as single dose measured after 0.5 hrs; procedure, shortened: as §3
Rattus norvegicus [15] = experiment: Biodistribution in pregnant Sprague-Dawley rat placenta at 5 mg/kg, po administered as single dose measured after 24 hrs
Rattus norvegicus [16] = experiment: Biodistribution in male Sprague-Dawley rat bone marrow at 5 mg/kg, po administered as single dose measured after 8 hrs
Procedure, shortened: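 Fasted male rats, 225-252 g, received [14C]apixaban by single oral gavage at 100 μCi/kg in 0.5% Tween 80/Labrafil. One rat was killed per time point and the carcass frozen. Tissue radioactivity was quantified by QWBA (40 µm sagittal sections, phosphor plate, [14C]glucose calibration) as µg eq apixaban/g, with LLOQ 0.037 μg eq/g.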

Spleen [17] = experiment: Biodistribution in female Sprague-Dawley rat spleen at 5 mg/kg, po administered as single dose measured after 0.5 hrs; procedure, shortened: as §1
Heart = experiment: Biodistribution in male Sprague-Dawley rat heart at 5 mg/kg, po administered as single dose measured after 1 hr; procedure, shortened: as §1
Rattus norvegicus [18] = experiment: Biodistribution in male Sprague-Dawley rat kidney cortex at 5 mg/kg, po administered as single dose measured after 0.5 hrs
Spleen [19] = experiment: Biodistribution in female Sprague-Dawley rat spleen at 5 mg/kg, po administered as single dose measured after 1 hr; procedure, shortened: as §1
Brain = experiment: Biodistribution in female Sprague-Dawley rat brain at 5 mg/kg, po administered as single dose measured after 24 hrs
Procedure, shortened: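 [14C]Apixaban (1.0 mg/mL, 20 μCi/mL in 0.5% Tween 80 in Labrafil) given as a single oral gavage of 5 mg/kg (100 μCi/kg) to fasted female SD rats, one rat per time point. Carcasses were frozen in hexane/dry ice and cut into 40 µm sagittal sections for QWBA against [14C]glucose standards. Brain radioactivity is reported as µg eq/g, with LLOQ 0.037 µg eq/g.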

Radiolabel recovery (Pancreas [1]): 0.19 ugequiv/g
Radiolabel recovery (Liver [2]): Not detected assumed BLQ
Radiolabel recovery (Harderian gland [3]): 0.21 ugequiv/g
Radiolabel recovery (Rattus norvegicus [4]): 0.55 ugequiv/g
Cmax (Blood): 1440 ngequiv/g
Radiolabel recovery (Pancreas [5]): 0.09 ugequiv/g
Radiolabel recovery (Rattus norvegicus [6]): Not detected assumed BLQ
Radiolabel recovery (Harderian gland [7]): 0.69 ugequiv/g
Radiolabel recovery (Spleen [8]): 0.18 ugequiv/g
Radiolabel recovery (Rattus norvegicus [9]): 0.28 ugequiv/g
Radiolabel recovery (Liver [10]): Not detected assumed BLQ
Radiolabel recovery [11]: 8.92 µg/mL
Radiolabel recovery (Spleen [12]): 0.09 ugequiv/g
Radiolabel recovery (Rattus norvegicus [13]): 0.31 ugequiv/g
Radiolabel recovery (Rattus norvegicus [14]): 0.82 ugequiv/g
Radiolabel recovery (Rattus norvegicus [15]): < 0.037 ugequiv/g
Radiolabel recovery (Rattus norvegicus [16]): 0.07 ugequiv/g
Radiolabel recovery (Spleen [17]): 0.29 ugequiv/g
Radiolabel recovery (Heart): 0.7 ugequiv/g
Radiolabel recovery (Rattus norvegicus [18]): 0.81 ugequiv/g
Radiolabel recovery (Spleen [19]): 0.35 ugequiv/g
Radiolabel recovery (Brain): < 0.037 ugequiv/g
Structure (SMILES): COc1ccc(-n2nc(C(N)=O)c3c2C(=O)N(c2ccc(N4CCCC[14C]4=O)cc2)CC3)cc1
